# MrgX1 ag: agonists of human MrgX1 receptor, primary screen, HEK293 cells, Fluo-4 calcium flux | Fluo-4 calcium fluorescence, agonist mode; stronger effect = higher value | actives 0.44% (n = 310,000) | B-score at 10 µM;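 active = calcium response B-score plate-corrected fluorescence ratio at least 3 library SD, with starting fluorescence B-score inside 5 SD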
# Target sequence (Q96LB2 whole entry, looked up): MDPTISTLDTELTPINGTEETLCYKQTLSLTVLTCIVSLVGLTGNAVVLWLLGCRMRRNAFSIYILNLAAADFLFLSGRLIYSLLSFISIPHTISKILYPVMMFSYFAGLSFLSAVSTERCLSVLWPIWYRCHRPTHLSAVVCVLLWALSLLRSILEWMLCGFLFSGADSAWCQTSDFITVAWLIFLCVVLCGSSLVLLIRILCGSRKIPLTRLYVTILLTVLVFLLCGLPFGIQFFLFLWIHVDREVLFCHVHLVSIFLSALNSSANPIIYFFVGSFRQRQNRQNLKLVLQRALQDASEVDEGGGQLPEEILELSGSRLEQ
#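 times = overnight plating, then 30 min 37 °C plus 30 min room-temperature dye loading | assay system = stable human MrgX1 HEK293 cell line | input = fifteen thousand cells per well | signal = kinetic calcium dye fluorescence, Fluo-4 NW | dosing = compound delivered in addition one of three | read-out = B-scored fluorescence response ratio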
# MrgX1 allo act: positive allosteric modulators of MrgX1, primary screen, HEK293 cells, Fluo-4 calcium flux; Mas-related G-protein coupled receptor member X1 (Homo sapiens), Q96LB2; FDSS; stronger effect = higher value; B-score at 10 µM; actives 0.63% (n = 310,000);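 active = plate-corrected calcium response at least 3 library SD above typical, normal starting fluorescence, not activating the receptor alone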;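 note: compound read alongside a low EC10 to EC30 dose of BAM8-22 agonist; peak minus trough fluorescence over baseline measured at the second addition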
# MrgX1 antagonist: antagonists of human MrgX1 receptor, primary screen, HEK293 cells, Fluo-4 calcium flux | actives 1.3% (n = 310,000) | BAM8-22 antagonism; stronger effect = lower value | B-score at 10 µM;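 active = calcium-response B-score plate-corrected more than 3 library SD below zero, starting fluorescence within 5 deviations, no agonist response on first addition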;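 note: peak minus trough fluorescence over baseline after final BAM8-22 challenge near maximal dose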
# RGS4 pot: RGS4 potentiators or activators, primary screen, cell-based, HEK293 M3R inducible RGS4, calcium flux; AID 463111, 2010; B-score at 10 µM; actives 0.92% (n = 310,000); carbachol calcium flux Fluo4; stronger effect = lower value;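 active = B-score of the integrated calcium signal more than 4 SD below the library mean, with starting fluorescence not abnormally high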;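 note: negative B-score means reduced calcium response which marks RGS4 activation or potentiation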
#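 Reagent: ECmax carbachol challenge; Test system: M3R-expressing HEK293 line, RGS4 induced by doxycycline; Schedule: overnight RGS4 induction, 30 min dye load 37 °C, 20 min compound RT; Detection: calcium dye Fluo4 fluorescence; Read-out: Agonist-evoked peak-minus-minimum fluorescence over baseline, integrated ratio, B score.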
# RGS4 block: RGS4 inhibitors, primary screen, cell-based, HEK293 M3R inducible RGS4, calcium flux. Regulator of G-protein signaling 4 (Homo sapiens), P49798. Fluo-4 calcium flux; stronger effect = higher value; triggered by carbachol at its EC20. B-score at 10 µM. actives 0.45% (n = 310,000). AID 463165, 2010;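 active = B-score, a plate-corrected calcium signal, over three deviations above library mean, with baseline fluorescence within five deviations of library mean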;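 note: RGS4 expression induced by doxycycline in cells with stable M3 receptor; B-score is computed from the integrated fluorescence ratio over baseline after carbachol; higher B-score means a larger calcium signal and so more RGS4 inhibition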
# Target sequence (P49798 whole entry, looked up): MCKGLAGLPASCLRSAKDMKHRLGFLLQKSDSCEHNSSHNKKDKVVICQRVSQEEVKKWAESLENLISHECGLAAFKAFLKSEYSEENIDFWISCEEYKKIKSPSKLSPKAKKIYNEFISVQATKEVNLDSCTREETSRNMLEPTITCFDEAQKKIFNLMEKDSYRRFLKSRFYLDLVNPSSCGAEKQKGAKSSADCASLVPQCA
# * = called active by the depositor; i = inactive; . = not tested or not shown. Most compounds without a hit are left out; they make up all but 3.5% or so of the library.
SMILES,MrgX1 ag,MrgX1 allo act,MrgX1 antagonist,RGS4 pot,RGS4 block
Cc1ccc(S(=O)(=O)c2c(N)n(Cc3ccco3)c3nc4ccccc4nc23)cc1C,i,i,-4.8*,i,i
COC(=O)c1ccc(OC)c(CSc2nnc(COc3ccccc3)o2)c1,i,i,i,i,i
O=C(O)c1cccc(-c2ccc(/C=c3/sc4nc5ccccc5n4c3=O)o2)c1,i,i,-12*,i,i
COc1ccc([N+](=O)[O-])c(S(=O)(=O)c2ccc(Cl)cc2)n1,i,i,-6.5*,i,i
COP(=O)(OC)c1nc(-c2ccc([N+](=O)[O-])cc2)oc1N1CCCCC1,33*,i,i,i,i
COc1ccc(CCN2C(=NC(=O)CCC(=O)O)SC3CS(=O)(=O)CC32)cc1OC (stereo not given),i,i,-5.2*,i,i
CN(CCCNC(=O)c1cc2c(Cl)nc3ccccc3c2s1)Cc1ccccc1,i,i,i,i,i
COc1ccc(-c2c(-c3ccc(OCC(=O)NN)cc3O)n[nH]c2C)cc1OC,i,i,i,i,i
CCCOC(=O)CCCCC1SCC(NC(=O)OC)C1NC(=O)OC (stereo not given),i,i,-8.1*,i,i
CC1(C)Cc2noc(N)c2C(C)(C)N1O,i,i,-6.3*,i,i
NS(=O)(=O)c1ccc(NC(=O)C(=O)NCCC(=O)O)cc1,i,i,i,i,i
CSCCC(NC(=O)c1ccco1)C(=O)Nc1ccc(C)cn1 (stereo not given),i,i,i,i,i
CC(=O)N1N=C(c2ccc(Cl)cc2)OC1c1ccc(C(C)C)cc1 (stereo not given),i,i,i,-7.9*,i
CCOc1ccc(C2C(C#N)=C(N)SC(N)=C2C#N)c(OCC)c1,i,i,i,i,i
COCCNC(=O)c1cc2c(s1)-c1ccc(Cl)cc1SC2,i,i,i,i,i
COc1ccc(C(=O)N2CCCC2)cc1S(=O)(=O)N1CCOCC1,i,i,i,i,i
CCOc1ccc(OCCOC(=O)CNC(=O)c2ccc(Cl)cc2Cl)cc1,i,i,-7*,i,i
O=C(/C(=C/c1cccnc1)n1ccnc1)c1ccc(Cl)cc1Cl,33*,i,i,i,i
COc1ccc(OC)c(/C=C2\N=C(c3ccccc3)OC2=O)c1,i,i,i,-7.4*,i
CCCCCOC(=O)c1ccc(OC(=O)c2cncc(Br)c2)cc1,i,i,i,i,i
Cc1cc(Nc2cc(Cl)nc(Sc3ccc(NC(=O)C4CC4)cc3)n2)n[nH]1,i,i,i,i,i
CCOC(=O)c1sc(NC(=O)CSc2nccn2C)nc1C,i,i,i,i,i
Cc1nn(C)cc1C(C(=O)NC1CCCCC1)N(C(=O)Cc1cccs1)c1ccc(C(C)C)cc1 (stereo not given),27*,i,i,i,i
COCCNC(=O)C(=O)N/N=C(\C)CC(=O)Nc1ccc(Cl)cc1Cl,i,i,-6.4*,i,i
Cc1ccc(OCC(=O)NC(=S)Nc2ccc(Br)cn2)cc1,i,i,i,i,i
SMILES,MrgX1 ag,MrgX1 allo act,MrgX1 antagonist,RGS4 pot,RGS4 block
O=C(O)c1ccc(CNC(=O)c2ccc3c(c2)C(=O)N(Cc2cccnc2)C3=O)cc1,i,i,-4.9*,i,i
Cc1cccc(N2CCN(C(=O)c3cccc(N4C(=O)C5C6C=CC(C6)C5C4=O)c3)CC2C)c1 (stereo not given),i,i,i,i,i
CC(/C=C1\NC(=S)NC1=O)=C\c1ccccc1,i,i,-5.1*,i,i
CN1CCCN(C(=O)c2cc(-c3cccc4ccccc34)nc3ccccc23)CC1,35*,i,i,i,i
COc1ccc(CN2[C@@H](CC(C)=O)c3ccc(/C=C/C(C)=O)cc3S2(=O)=O)cc1,i,i,i,i,i
NC(=O)c1sc(=S)n2c1[nH]c(=O)c1sccc12,i,16*,i,i,i
COc1ccc2c(Cl)c(C(=O)N/N=C/c3ccc4c(c3)OCO4)sc2c1,i,i,i,i,i
O=C(CCl)N1CCN(CC(=O)N2CCCC2)CC1,i,i,i,i,i
O=C1N/C(=N/O)S/C1=C/c1cccnc1,i,i,i,i,i
Cc1ccc(Cl)cc1N1CCN(C(=O)c2cc3c(=O)n(C)c4ccccc4c3n2C)CC1,i,i,i,-7.2*,i
CS(=O)(=O)Oc1ccc2c(c1)O/C(=C\c1cccnc1)C2=O,i,i,i,i,i
O=C(COc1ccc(Cl)cc1)NCCCNC(=O)c1ccccn1,i,i,i,i,i
CCC(C)NC(=O)CCc1c(C)nc2c(c(C)nn2-c2ccccc2)c1C (stereo not given),i,i,i,i,i
COc1ccc([C@@H]2CC=C(C(=O)O)[C@H](c3ccccc3F)N2S(=O)(=O)c2ccc(C)cc2)cc1OC,i,i,i,.,.
Cc1ccc(CN(Cc2cc3cccc(C)c3[nH]c2=O)C(=S)NCCCN(C)C)cc1,i,9.7*,i,i,i
CCCCN1CC[C@H]2C=CC[C@@H](C(=O)NCc3ccc(OC)cc3)[C@H]2C1=O,i,i,i,i,i
COc1cccc(NC(=O)c2cc3ccccc3o/c2=N\O)c1,27*,i,i,i,i
O=C(CN1C(=O)NC2(CCCC2)C1=O)OCCOc1ccc(Cl)cc1Cl,i,i,i,i,i
N=c1c(S(=O)(=O)c2ccc(Cl)cc2)cc2c(=O)n3ccccc3nc2n1C1CCCCC1,i,i,i,i,i
COc1ccc(C(C)=O)cc1CSCc1cc(C(C)=O)ccc1OC,i,i,i,i,i
O=C(Nc1nc(-c2ccc3c(c2)OCO3)cs1)C1COc2ccccc2O1 (stereo not given),i,i,i,-7.5*,i
Cc1cccc(CC(=O)NCCN2CCCCC2)c1,i,i,i,i,i

# Screening data: PubChem BioAssay, Johns Hopkins Ion Channel Center
